Screens as filed in PubChem BioAssay.
EBNA-1 inh: EBNA-1 DNA-binding inhibitors, primary screen, biochemical, fluorescence polarization; hit rate 0.34% among 300,000; inhibition, % at 14.8 µM; in the data active = inhibition above about 28%
GPR7 antag: GPR7 receptor antagonists, primary screen, cell-based, fluorescence, single concentration; GPR7-expressing cells, fluorescence antagonist assay; inhibition, % at 4.4 µM; hit rate 1.1% among 290,000; AID 1861, 2009; in the data active = inhibition above about 16%, passing the limit was not always enough;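 note: cells stimulated with the agonist NPW; 0% = agonist with vehicle and 100% = vehicle without agonist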
Target sequence (P48145 whole entry, looked up): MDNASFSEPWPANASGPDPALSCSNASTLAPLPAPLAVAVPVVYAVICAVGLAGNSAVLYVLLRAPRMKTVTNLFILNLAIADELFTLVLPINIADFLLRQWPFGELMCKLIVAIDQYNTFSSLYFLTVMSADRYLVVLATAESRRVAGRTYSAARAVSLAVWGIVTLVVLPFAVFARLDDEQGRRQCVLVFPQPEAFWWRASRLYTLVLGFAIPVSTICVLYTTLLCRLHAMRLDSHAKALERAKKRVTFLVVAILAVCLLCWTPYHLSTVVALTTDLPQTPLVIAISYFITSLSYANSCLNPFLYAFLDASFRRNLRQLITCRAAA
ZTA counter: blocks Epstein-Barr virus ZTA, an EBNA-1 counter-screen; P03206; ZTA-DNA binding, fluorescence polarization; inhibition, % at 11 µM; hit rate 0.15% among 320,000; AID 2234; in the data active = inhibition above about 33%
Target sequence (P03206 whole entry, looked up): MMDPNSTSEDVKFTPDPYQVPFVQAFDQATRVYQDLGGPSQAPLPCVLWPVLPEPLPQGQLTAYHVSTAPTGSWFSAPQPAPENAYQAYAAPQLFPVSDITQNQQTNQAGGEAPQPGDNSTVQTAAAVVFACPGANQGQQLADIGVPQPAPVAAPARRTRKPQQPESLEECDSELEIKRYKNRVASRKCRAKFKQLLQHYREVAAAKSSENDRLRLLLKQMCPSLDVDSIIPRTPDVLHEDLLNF
HCV NS3 hel inh: inhibitors of HCV NS3 helicase, primary screen, biochemical, Cy5 molecular beacon fluorescence | NS3 helicase DNA unwinding | Hepatitis C virus NS3 helicase | AID 1800, 2009 | hit rate 0.56% among 290,000 | inhibition, % at 10.9 µM;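 active = inhibition above the mean of all tested compounds plus 3 SD, set per campaign, cut at about 35% in these data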;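 note: 0% = DMSO wells and 100% = thioflavine S control wells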
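System: NS3 helicase fragment of HCV / Schedule: 1 h at 25 °C / Control set: DMSO alone as 0% and 110 µM thioflavine S as 100% / Reagent: Cy5/quencher beacon DNA duplex and ATP to start / Technique: Cy5 fluorescence / Replication: singlicate / Evaluation: % inhibition of end-to-start signal ratio versus controls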
DNA FID counter: compounds displacing fluorescent DNA intercalator, primary screen, artefact control for HCV NS3 helicase inhibitor project, biochemical, FID fluorescence; inhibition, % at 7.9 µM; hit rate 0.17% among 290,000; DNA fluorescent intercalator displacement; in the data active = inhibition above about 37%;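 note: 0% = vehicle and 100% = reference compound; higher means more ethidium bromide displaced from hairpin DNA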
GPR7 antag cf: GPR7 receptor antagonists, confirmation, cell-based, fluorescence, single concentration. shares compounds with GPR7 antag. AID 1952, 2009. GPR7-expressing cells, calcium fluorescence antagonist mode. hit rate 52% among 2,400. inhibition, % at 4.4 µM; in the data active = inhibition above about 24%;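 note: stimulated with the GPR7 agonist NPW; 0% = agonist plus vehicle and 100% = vehicle alone without agonist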
MCHR1 antag: MCHR1 antagonists in cells, counter-screen for GPR7 antagonist project, cell-based, fluorescence, human. shares compounds with GPR7 antag. MCHR1-expressing cells, fluorescence antagonist assay. inhibition, % at 4.4 µM. hit rate 62% among 2,400. AID 2148, 2009; in the data active = inhibition above about 22%;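 note: 0% = vehicle with agonist and 100% = vehicle without agonist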
* hit, by the source's call. Shown are actives, neighbours in structure and some others; about 2% of the full set was active somewhere.

`CCCC(c1nnnn1Cc1ccco1)N1CCN(c2ccccc2)CC1` (stereo unspecified) gave EBNA-1 inh -5.3, GPR7 antag 8.4, ZTA counter -5.2, HCV NS3 hel inh 2.8 and DNA FID counter -14.3.
`CCOC(=O)/C(C)=C1\NC(C)(C)Cc2ccccc21` gave GPR7 antag 23.9*, HCV NS3 hel inh 4.3, DNA FID counter 0.5, GPR7 antag cf 13.7 and MCHR1 antag 7.5.
Screening Cc1cccn2c(CNC3CCCc4ccccc43)c(C(=O)N3CCCCC3)nc12 (stereo unspecified) returned EBNA-1 inh -7.5, GPR7 antag 34.1*, ZTA counter 12.1, HCV NS3 hel inh -17.2, DNA FID counter 3.5, GPR7 antag cf 17.3 and MCHR1 antag 16.6.
`Cc1ccc(N2NC(=O)/C(=C/c3ccc(-c4ccc(Cl)c(C(=O)O)c4)o3)C2=O)cc1` gave EBNA-1 inh -1.5, GPR7 antag -13.1, ZTA counter -9.8, HCV NS3 hel inh 33.2 and DNA FID counter -13.1.
Screening O=C(Cn1c(=O)cnc2ccccc21)NNC(=O)c1ccccc1Cl returned ZTA counter -7.9.
For Cc1ccccc1-n1ccnc1SCC(=O)NCC1CCCO1 (stereo unspecified) the results were EBNA-1 inh -3.0, GPR7 antag 26.4*, ZTA counter -10.9, HCV NS3 hel inh 2.3, DNA FID counter -11.9, GPR7 antag cf -8.5 and MCHR1 antag 3.4.
For O=C(C#Cc1ccccc1)c1ccco1 the results were EBNA-1 inh 2.8, GPR7 antag 56.3*, ZTA counter -7.7, HCV NS3 hel inh -2.8, DNA FID counter -10.2, GPR7 antag cf 57.6* and MCHR1 antag 66.4*.
Screening CN(C)S(=O)(=O)N1CCC(Oc2ccc(C(=O)NC3Cc4ccccc4C3)cc2)CC1 returned EBNA-1 inh 6.8, GPR7 antag 50.9*, ZTA counter 19.6, HCV NS3 hel inh -11.1, DNA FID counter -57.8, GPR7 antag cf 65.8* and MCHR1 antag 74.6*.
Cc1ccc(C(=O)Nc2cc(C)nn2CCC#N)cc1 was read as EBNA-1 inh -7.1, GPR7 antag 1.6, ZTA counter -16.0, HCV NS3 hel inh 12.5 and DNA FID counter -6.6.
O=S(=O)(/N=C(/c1ccccc1)N1CCCCCC1)c1ccccc1 was read as EBNA-1 inh -6.2, GPR7 antag 32.6*, ZTA counter -19.0, HCV NS3 hel inh 1.3, DNA FID counter -15.5, GPR7 antag cf 0.6 and MCHR1 antag -0.9.
Screening CCCCOc1cccc(-c2nnc(N)s2)c1 returned EBNA-1 inh 12.3, GPR7 antag -4.2, ZTA counter -1.4, HCV NS3 hel inh -9.6 and DNA FID counter -9.0.
Screening O=C(Nc1ccc(S(=O)(=O)N2CCCC2)cc1)c1cc(F)c(F)cc1Cl returned EBNA-1 inh -1.2, GPR7 antag 8.0, ZTA counter 4.7, HCV NS3 hel inh -4.4 and DNA FID counter -13.9.
Screening CCOc1cc(/C=C2/C(=O)ON=C2C)ccc1OCc1ccccc1 returned EBNA-1 inh 1.6, GPR7 antag -5.8, ZTA counter 2.9, HCV NS3 hel inh 5.0 and DNA FID counter -10.5.
`CCCCCOc1ccc(OC(=O)c2ccncc2)cc1` gave EBNA-1 inh -19.2, GPR7 antag 26.6*, ZTA counter 4.1, HCV NS3 hel inh -2.0, DNA FID counter -1.6, GPR7 antag cf 0.5 and MCHR1 antag -3.7.
`COc1cc(C2NC(=S)NC(c3ccccc3)=C2C(C)=O)cc(Cl)c1OCC(=O)O` (stereo unspecified) gave EBNA-1 inh -9.3, GPR7 antag -0.2, ZTA counter -4.0, HCV NS3 hel inh 5.3 and DNA FID counter -17.6.
COc1cc(OC)cc(-c2c(-c3cccs3)c3cc(-c4cnc(OC)nc4)ccc3n2C)c1 was read as ZTA counter 5.9.
Cc1cc(C)nc(/N=C(\N)Nc2ccc(-c3ccccc3)cc2)n1 was read as EBNA-1 inh -16.0, GPR7 antag 64.9*, ZTA counter 2.1, HCV NS3 hel inh -45.1, DNA FID counter 7.4, GPR7 antag cf 65.5* and MCHR1 antag 80.8*.
`CN1CCN(C2=Cc3ccccc3Sc3cc(F)c(Cl)cc32)CC1` gave EBNA-1 inh -7.3, GPR7 antag 27.0*, ZTA counter -2.0, HCV NS3 hel inh -69.2, DNA FID counter 22.9, GPR7 antag cf 37.9* and MCHR1 antag 57.7*.
For CC(C)c1ccc(NC2CCCN(C(=O)CC3CCCC3)C2)cc1 (stereo unspecified) the results were EBNA-1 inh -11.7, GPR7 antag 35.2*, ZTA counter 0.1, HCV NS3 hel inh -1.4, DNA FID counter -30.8, GPR7 antag cf 30.2* and MCHR1 antag 26.9*.
Screening Cc1csc(=O)n1CC(=O)Nc1nc2ccccc2s1 returned ZTA counter 15.2.
For Cc1nnc(SC(C)C(=O)N(C)C2CCCCC2)n1N (stereo unspecified) the results were ZTA counter -11.2.
Screening COc1ccc(C(=O)C2CCCN(C(=O)c3ccc4nccnc4c3)C2)c(C)c1 (stereo unspecified) returned EBNA-1 inh 1.3, GPR7 antag 0.9, ZTA counter -14.9, HCV NS3 hel inh 7.2 and DNA FID counter -42.4.
For CCCCn1c(N)c(N(CC(C)C)C(=O)c2cccc(S(=O)(=O)N3CCCCCC3)c2)c(=O)[nH]c1=O the results were EBNA-1 inh -7.0, GPR7 antag 27.8*, ZTA counter 1.5, HCV NS3 hel inh 4.1, DNA FID counter -23.2, GPR7 antag cf -5.5 and MCHR1 antag 3.9.
`COc1cc(/C=C/c2nc(-c3ccccc3O)n[nH]2)cc(OC)c1OC` gave EBNA-1 inh -1.4, GPR7 antag 21.7*, ZTA counter 4.2, HCV NS3 hel inh -5.5, DNA FID counter -0.5, GPR7 antag cf 32.6* and MCHR1 antag 56.7*.
CCN(CC)C1=CC2=CC(=C(C#N)C#N)CCC2CC1 (stereo unspecified) was read as EBNA-1 inh 4.8, GPR7 antag 58.4*, ZTA counter -2.1, HCV NS3 hel inh 20.5, DNA FID counter -16.7, GPR7 antag cf 90.9* and MCHR1 antag 104.9*.
